pIC50: −log10 of the molar value.
What was measured:
[1] = Inhibition of Plasmodium falciparum falcipain-2 expressed in Escherichia coli
Outline: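 Recombinant E. coli-expressed, refolded enzyme at 0.25 nM in 100 mM sodium acetate pH 5.5, 500 μM CHAPS, 10 mM DTT, DMSO ≤1%. Substrate H-D-Val-Leu-Arg-AFC at 30 μM final. Inhibitor dilutions mixed with substrate, enzyme added last; fluorescence followed 1 h at room temperature. IC50 from percent activity versus concentration.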

[2] = Inhibition of Plasmodium falciparum falcipain-3 expressed in Escherichia coli
Outline: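 Refolded recombinant enzyme from E. coli, 2 nM, in 100 mM sodium acetate pH 5.5 with 500 μM CHAPS and 10 mM DTT, DMSO up to 1%. H-D-Val-Leu-Arg-AFC at 150 μM final. Reaction started by enzyme addition; fluorescence monitored 1 h at room temperature. IC50 derived from percent activity plotted against inhibitor concentration.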

Row | pIC50 [1] | pIC50 [2] | Structure (SMILES)
1 | 5.34 | – | CC(C)CN(NC(=O)OC(C)(C)C)c1nc(Cl)ncc1C#N
2 | 9.70 | 7.40 | CC(C)CN(NC(=O)c1ccc2[nH]nnc2c1)c1nc(C#N)ncc1Br
3 | 8.70 | 6.78 | Cc1nc(-c2ccccc2)ncc1C(=O)NN(CC(C)C)c1nc(C#N)ncc1Br
4 | 7.19 | 6.00 | CC(C)CN(NC(=O)OC(C)(C)C)c1ncc(C#N)c(Cl)n1
5 | 8.40 | 6.48 | CC(C)CN(NC(=O)c1cccc2c1Cc1ccccc1-2)c1nc(C#N)ncc1Br
6 | 6.65 | 5.84 | Cc1c(C(=O)NN(CC(C)C)c2nc(C#N)ncc2Br)oc2ccccc12
7 | 7.10 | 5.62 | COc1cnc(C#N)nc1N(CC(C)C)NC(=O)OC(C)(C)C
8 | 8.22 | 6.60 | CC(C)CN(NC(=O)c1ccc2ccccc2n1)c1nc(C#N)ncc1Cl
9 | < 5.00 | < 5.00 | CC(C)CN(NC(=O)OC(C)(C)C)c1cc(C#N)ncn1
10 | 8.05 | 6.84 | CC(C)CN(NC(=O)OC(C)(C)C)c1nc(C#N)ncc1Cl
11 | 7.47 | 6.35 | CC(C)(C)OC(=O)NN(c1nc(C#N)ncc1Br)C1CCCC1(C)C (stereo not given)
12 | 7.22 | 6.74 | CC(C)(C)OC(=O)NN(Cc1ccoc1)c1nc(C#N)ncc1Br
13 | 7.60 | 6.08 | Cc1oc(-c2ccccc2)cc1C(=O)NN(CC(C)C)c1nc(C#N)ncc1Br
14 | 7.70 | 6.45 | CC(C)CN(NC(=O)c1ccc(-c2ccc(Cl)cc2)o1)c1nc(C#N)ncc1Br
15 | 8.52 | 8.40 | CC(C)CN(NC(=O)Cc1ccc(F)cc1)c1nc(C#N)ncc1Br
16 | 7.89 | 6.53 | CC(C)(C)OC(=O)NN(c1nc(C#N)ncc1Br)C1CCC1
17 | 8.70 | 6.95 | CC(C)CN(NC(=O)c1nc2ccccc2s1)c1nc(C#N)ncc1Cl
18 | 8.40 | 6.94 | CC(C)CN(NC(=O)c1cccc(Oc2ccccc2)c1)c1nc(C#N)ncc1Br
19 | 9.70 | 7.57 | Cc1nc2cc(C(=O)NN(CC(C)C)c3nc(C#N)ncc3Br)ccc2[nH]1
20 | 9.10 | 6.79 | Cc1nc(-c2ccc(C(=O)NN(CC(C)C)c3nc(C#N)ncc3Br)cc2)cs1
21 | 8.40 | 7.74 | CC(C)CN(NC(=O)C(C)(C)c1ccc(Cl)cc1)c1nc(C#N)ncc1Br

Row | pIC50 [1] | pIC50 [2] | Structure (SMILES)
22 | 7.60 | 6.92 | CC1(CN(NC(=O)OC(C)(C)C)c2nc(C#N)ncc2Br)CCCCC1
23 | 8.52 | 6.47 | CC(C)CN(NC(=O)c1cccc2cc[nH]c12)c1nc(C#N)ncc1Br
24 | 7.40 | 5.78 | CC(C)CN(NC(=O)C1(c2ccc(Cl)cc2)CCCCC1)c1nc(C#N)ncc1Br
25 | 8.52 | 6.45 | CC(C)CN(NC(=O)c1cc(-c2ccccc2)[nH]n1)c1nc(C#N)ncc1Br
26 | 6.21 | 5.68 | CC(C)CN(NC(=O)OC(C)(C)C)c1nc(C#N)ncc1NCc1ccccc1
27 | > 9.30 | 7.48 | CC(=O)N1CCC(N(NC(=O)OC(C)(C)C)c2nc(C#N)ncc2Br)CC1
28 | 8.70 | 6.92 | CC(C)CN(NC(=O)c1cc(-c2ccccc2)no1)c1nc(C#N)ncc1Cl
29 | 8.22 | 6.13 | Cc1ccc2sc(C(=O)NN(CC(C)C)c3nc(C#N)ncc3Br)cc2c1
30 | > 9.30 | 7.82 | CC(C)CN(NC(=O)c1cccc(-c2ccncc2)c1)c1nc(C#N)ncc1Br
31 | 8.15 | 7.01 | CC1OCCC1N(NC(=O)OC(C)(C)C)c1nc(C#N)ncc1Br (stereo not given)
32 | 7.82 | 7.16 | CC(C)CN(NC(=O)C1(c2ccc(Cl)cc2)CC1)c1nc(C#N)ncc1Br
33 | 8.22 | 6.99 | CC(C)CN(NC(=O)C1(c2ccccc2)CC1)c1nc(C#N)ncc1Br
34 | 7.55 | 5.84 | CC(C)CN(NC(=O)c1ccc(-c2ccccc2)cc1)c1nc(C#N)ncc1Br
35 | 8.05 | 7.25 | CC(C)(C)OC(=O)NN(c1nc(C#N)ncc1Br)C1CCCC1
36 | 8.52 | 7.18 | CC(C)CN(NC(=O)OC(C)(C)C)c1nc(C#N)ncc1C(F)(F)F
37 | 9.30 | 8.10 | CC(C)CN(NC(=O)Cc1c(F)cccc1F)c1nc(C#N)ncc1Br
38 | 8.70 | 6.84 | CC(C)CN(NC(=O)c1ccc(-n2ccc(C(F)(F)F)n2)cc1)c1nc(C#N)ncc1Cl
39 | 8.10 | 6.85 | CC(C)(C)OC(=O)NN(Cc1ccco1)c1nc(C#N)ncc1Br
40 | 7.00 | 6.24 | Cc1c(-c2ccccc2Cl)noc1C(=O)NN(CC(C)C)c1nc(C#N)ncc1Cl
41 | 7.23 | 5.78 | CC(C)CN(NC(=O)OC(C)(C)C)c1cncc(C#N)n1
42 | 7.92 | 6.74 | CC(C)CN(NC(=O)C1(c2ccc(Cl)cc2)CCCC1)c1nc(C#N)ncc1Br

Row | pIC50 [1] | pIC50 [2] | Structure (SMILES)
43 | 8.10 | 6.83 | CC(C)CN(NC(=O)c1ccc(-n2cccn2)cc1)c1nc(C#N)ncc1Cl
44 | 8.30 | 7.01 | CC(C)CN(NC(=O)c1ccc(-c2cccc(C(F)(F)F)c2)o1)c1nc(C#N)ncc1Br
45 | 5.08 | < 5.00 | COCc1cnc(C#N)nc1N(CC(C)C)NC(=O)OC(C)(C)C
46 | 8.15 | 6.38 | CC(C)(C)OC(=O)NN(CC1CC1)c1nc(C#N)ncc1Br
47 | 7.77 | 6.46 | CC(C)(C)OC(=O)NN(Cc1ccccc1)c1nc(C#N)ncc1Br
48 | 8.15 | 7.20 | CC(C)CN(NC(=O)c1ccnn1-c1ccccc1)c1nc(C#N)ncc1Cl
49 | 8.82 | 8.22 | COc1ccc(CC(=O)NN(CC(C)C)c2nc(C#N)ncc2Br)cc1
50 | 8.70 | 7.55 | CC(C)(C)OC(=O)NN(c1nc(C#N)ncc1Br)C1CCOCC1
51 | 9.00 | 8.30 | COc1ccc(CC(=O)NN(CC(C)C)c2nc(C#N)ncc2Cl)cc1
52 | 9.00 | 7.18 | CC(C)CN(NC(=O)Cc1c(Cl)cccc1Cl)c1nc(C#N)ncc1Br
53 | 7.62 | 6.23 | CC(C)CN(NC(=O)OC(C)(C)C)c1nc(C#N)ncc1F
54 | 8.10 | 6.05 | CC(C)CN(NC(=O)c1ccc(Oc2ccccc2)cc1)c1nc(C#N)ncc1Br
55 | 6.74 | 5.91 | COc1ccc2oc(C(=O)NN(CC(C)C)c3nc(C#N)ncc3Br)cc2c1
56 | 8.52 | 7.28 | CC1CCC(N(NC(=O)OC(C)(C)C)c2nc(C#N)ncc2Br)C1 (stereo not given)
57 | 6.62 | 6.44 | CC(C)CN(NC(=O)c1cc2ccccc2s1)c1nc(C#N)ncc1Br
58 | 6.22 | < 5.00 | CC(C)CN(NC(=O)OC(C)(C)C)c1cccc(C#N)n1
59 | 8.40 | 6.16 | COc1ccc(-c2cc(C(=O)NN(CC(C)C)c3nc(C#N)ncc3Br)no2)cc1
60 | 8.52 | 8.22 | C[C@@H]1CCC[C@H]1N(NC(=O)OC(C)(C)C)c1nc(C#N)ncc1Br (relative stereo)
61 | 8.22 | 7.47 | COc1ccc(C(C)(C)C(=O)NN(CC(C)C)c2nc(C#N)ncc2Br)cc1
62 | 8.10 | 6.89 | CC(C)CN(NC(=O)c1cnoc1-c1ccccc1)c1nc(C#N)ncc1Cl
63 | 9.00 | 8.10 | CC(C)(C)OC(=O)NN(c1nc(C#N)ncc1Br)C1CCCCC1

— ChEMBL document CHEMBL1212900, “Falcipain inhibitors: optimization studies of the 2-pyrimidinecarbonitrile lead series” (J Med Chem, 2010)
